Rows were chosen to be rich in hits. Some 3.1% of all compounds tested hit in one or more screens of this group.
core dimer inh = inhibitors of HCV core protein dimerization, primary screen, biochemical, TR-FRET, high-throughput; hit rate 0.33% among 300,000; TR-FRET GST/Flag-core106 dimerization, 1536-well; inhibition, % at 5 µM;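 active means inhibition above the mean of all tested compounds plus 3 SD, set per screening campaign, cut at about 45% in these data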
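Assay system: GST-tagged and Flag-tagged HCV core protein residues 1-106 / Times: compound-protein-antibody incubation 4 h at 22.5 °C / Signal: time-resolved FRET, ex 340 nm, em 617 and 671 nm / Evaluation: % inhibition based on acceptor/donor emission ratio / Benchmarks: wells lacking GST-core106 and wells with excess unlabelled core106 / Repeats: singlicate, one well per compound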
Fh CTSL1 inh = Fasciola hepatica cathepsin L1 inhibitors, primary screen, counter-screen for PFM18AAP inhibitor project, biochemical, QFRET, fluorogenic peptide substrate; recombinant F. hepatica cathepsin L1, Z-Leu-Arg-MCA fluorescence; inhibition, % at 5.96 µM; hit rate 0.49% among 300,000; AID 1906, 2009;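 active means inhibition above the mean of all tested compounds plus 3 SD, set per screening campaign, cut at about 17% in these data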
PP5 inh = PP5 phosphatase inhibitors, primary screen, biochemical, fluorescence | Serine/threonine-protein phosphatase 5 (Homo sapiens), P53041 | inhibition, % at 6.7 µM | hit rate 0.18% among 320,000 | AID 1987, 2009 | purified PP5c, OMFP substrate fluorescence;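 active means inhibition above the campaign's mean inhibition across all tested compounds plus 3 SD, cut at about 9.5% in these data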
PP1 inh = PP1-alpha phosphatase inhibitors, primary screen, counter-screen for PP5 inhibitor project, biochemical, fluorescence, OMFP substrate, single point; purified PP1alpha; inhibition, % at 6.7 µM; hit rate 0.9% among 320,000; AID 2235, 2010;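 active means inhibition above the mean inhibition of all tested compounds plus 3 SD, computed separately for each screening campaign, cut at about 15% in these data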
Target sequence (P62136 whole entry, looked up): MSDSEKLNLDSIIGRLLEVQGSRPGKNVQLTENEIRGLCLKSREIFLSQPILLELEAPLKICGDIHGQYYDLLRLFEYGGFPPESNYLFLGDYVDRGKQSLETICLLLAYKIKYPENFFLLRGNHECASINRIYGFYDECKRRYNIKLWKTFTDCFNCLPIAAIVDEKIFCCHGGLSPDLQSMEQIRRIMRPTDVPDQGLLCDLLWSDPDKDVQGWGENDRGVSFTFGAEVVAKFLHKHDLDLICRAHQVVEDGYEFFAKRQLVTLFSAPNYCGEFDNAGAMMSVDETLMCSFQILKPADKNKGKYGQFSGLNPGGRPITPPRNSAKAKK
NadD inh = inhibitors of S. aureus NadD, primary screen, biochemical, colorimetric, uHTS; purified NadD enzyme, colorimetric absorbance read-out; inhibition, % at 20 µM; hit rate 0.78% among 360,000; AID 602399, 2012; in the data active means inhibition above about 26%
Myeloid diff MLP = induction of myeloid progenitor differentiation, primary screen, cell-based, flow cytometry, MLPCN library; ER-HoxA9 myeloid progenitors, lysozyme-GFP differentiation; calls only at 10 µM; hit rate 1% among 360,000; AID 624256, 2012;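 active means normalized GFP-positive differentiation at or above the plate's own cutoff, the solvent-only control mean plus 3 SD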;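 further: cells exposed to compound for four days before flow analysis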
Myeloid diff CP1 = inducers of myeloid progenitor differentiation, confirmation, cell-based, GFP/Mac1 flow cytometry, cherry pick 01 | shares compounds with Myeloid diff MLP | ER-HoxA9 myeloid progenitors, GFP/Mac1 double-positive flow | calls only | hit rate 2% among 2,300 | AID 651706, 2012;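 active means share of green or green-and-red cells above 9 and 9% in run 1 or 4 and 3% in run 2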
GFP autofluor = counter-screen for myeloid differentiation promoters: compound fluorescence; shares compounds with Myeloid diff MLP; ER-HoxA9 myeloid progenitors, no estrogen, GFP autofluorescence flow cytometry; vehicle wells 0%, positive control 100%; fluorescence response, % (test concentration not listed); hit rate 7.4% among 2,300;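 active means over 5% cells positive for green fluorescent reporter, or over 2% positive for both it and APC stain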
Numbers stand for hits.

Results for CN(c1ccc(C(=O)NCc2ccc3c(c2)OCO3)cc1)S(=O)(=O)c1ccccc1 ?
core dimer inh: inactive; Fh CTSL1 inh: inactive; PP5 inh: inactive; PP1 inh: inactive; NadD inh: inactive; Myeloid diff MLP: inactive; Myeloid diff CP1: inactive; GFP autofluor: inactive

How did CC(C)C[C@H]1CN(CCCC[C@@H]2CNC(=O)C(=O)N2Cc2ccccc2)C(=O)C(=O)N1CC1CCCCC1 do in these assays?
NadD inh: inactive; Myeloid diff MLP: inactive

What do the screens show for `c1ccc(OCCNc2ccn3nc(-c4ccco4)cc3n2)cc1`?
NadD inh: inactive; Myeloid diff MLP: inactive

What do the screens show for `CCOC(=O)/C(C#N)=C/c1c(N2CCN(C)CC2)nc2c(C)cccn2c1=O`?
NadD inh: inactive; Myeloid diff MLP: inactive

How did CCOC(=O)c1c(N)sc2c1CCC(CC)C2 (stereo not drawn) do in these assays?
core dimer inh: inactive; Fh CTSL1 inh: inactive; PP5 inh: inactive; PP1 inh: inactive; NadD inh: inactive; Myeloid diff MLP: inactive

What do the screens show for `CCN(CC(=O)NC1CCS(=O)(=O)C1)S(=O)(=O)c1cc(C)ccc1C` (stereo not drawn)?
core dimer inh: inactive; Fh CTSL1 inh: inactive; PP5 inh: inactive; PP1 inh: inactive; NadD inh: inactive; Myeloid diff MLP: inactive

Results for COc1ccccc1CNC(=O)C1CCN(S(=O)(=O)N2CCCCC2)CC1 ?
core dimer inh: inactive; Fh CTSL1 inh: inactive; PP5 inh: inactive; PP1 inh: inactive; NadD inh: inactive; Myeloid diff MLP: inactive

How did O=C(Nc1ccccn1)c1ccc(S(=O)(=O)N2CCCCC2)cc1 do in these assays?
core dimer inh: inactive; Fh CTSL1 inh: inactive; PP5 inh: inactive; PP1 inh: inactive; NadD inh: inactive; Myeloid diff MLP: inactive

What do the screens show for `COc1ccc(NC(=O)c2ccc(S(=O)(=O)N3CC(C)OC(C)C3)cc2)cc1` (stereo not drawn)?
NadD inh: inactive; Myeloid diff MLP: inactive

What do the screens show for `COCCn1c(Cc2ccccc2)nnc1SCC(=O)NC1CCCCC1`?
core dimer inh: inactive; Fh CTSL1 inh: inactive; PP5 inh: inactive; PP1 inh: inactive; NadD inh: inactive; Myeloid diff MLP: inactive

What do the screens show for `CCOC(=O)Cc1cnc(NC(=O)NC(C(=O)OCC)(c2ccccc2)C(F)(F)F)s1` (stereo not drawn)?
core dimer inh: inactive; Fh CTSL1 inh: inactive; PP5 inh: inactive; PP1 inh: inactive; NadD inh: inactive; Myeloid diff MLP: inactive; Myeloid diff CP1: inactive; GFP autofluor: inactive

How did CCOc1c(C)cnc2c1c(=O)n(CC(=O)NCC1CCCO1)c(=O)n2C (stereo not drawn) do in these assays?
core dimer inh: inactive; Fh CTSL1 inh: inactive; PP5 inh: inactive; PP1 inh: inactive; NadD inh: inactive; Myeloid diff MLP: inactive

Results for O=S(=O)(c1cccc(-c2nnc(SCc3ccc(Cl)cc3)o2)c1)N1CCCCC1 ?
core dimer inh: inactive; Fh CTSL1 inh: inactive; PP5 inh: inactive; PP1 inh: inactive; NadD inh: inactive; Myeloid diff MLP: active; Myeloid diff CP1: inactive; GFP autofluor: 19

Results for CCc1ccccc1NC(=O)CNCC(=O)Nc1ccccc1CC ?
core dimer inh: inactive; Fh CTSL1 inh: inactive; PP5 inh: inactive; PP1 inh: inactive; NadD inh: inactive; Myeloid diff MLP: active; Myeloid diff CP1: inactive; GFP autofluor: inactive

What do the screens show for `Cc1ccc(C(=O)COC(=O)[C@@H](NC(=O)c2ccco2)C(C)C)s1`?
NadD inh: inactive; Myeloid diff MLP: active; Myeloid diff CP1: inactive; GFP autofluor: inactive

Results for CN1CCN(S(=O)(=O)c2cccc(C(=O)Nc3ccccc3N3CCCCC3)c2)CC1 ?
core dimer inh: inactive; Fh CTSL1 inh: inactive; PP5 inh: inactive; PP1 inh: inactive; NadD inh: inactive; Myeloid diff MLP: inactive; Myeloid diff CP1: inactive; GFP autofluor: inactive

How did Cc1nn(C)c(Sc2ccccc2N)c1[N+](=O)[O-] do in these assays?
core dimer inh: inactive; Fh CTSL1 inh: inactive; PP5 inh: inactive; PP1 inh: inactive; NadD inh: inactive; Myeloid diff MLP: inactive; Myeloid diff CP1: inactive; GFP autofluor: inactive

Results for CCC(C)[C@H](NC(=O)N1CC(=O)Nc2ccccc21)C(=O)N1CCC[C@H]1C(=O)O (stereo partly drawn) ?
core dimer inh: inactive; Fh CTSL1 inh: inactive; PP5 inh: inactive; PP1 inh: inactive; NadD inh: inactive; Myeloid diff MLP: inactive

Results for COc1ccc(N/C=C2/CCCCC2=O)cc1 ?
core dimer inh: inactive; Fh CTSL1 inh: inactive; PP5 inh: inactive; PP1 inh: inactive; NadD inh: inactive; Myeloid diff MLP: inactive; Myeloid diff CP1: inactive; GFP autofluor: inactive

How did Cc1cc(C)c(S(=O)(=O)Nc2cccc(C(=O)O)c2)cc1S(=O)(=O)Nc1cccc(C(=O)O)c1 do in these assays?
core dimer inh: inactive; Fh CTSL1 inh: inactive; PP5 inh: inactive; PP1 inh: inactive; NadD inh: inactive; Myeloid diff MLP: inactive

How did COc1ccc(C)cc1NC(=O)n1ncc2cc(Cl)ccc21 do in these assays?
core dimer inh: inactive; Fh CTSL1 inh: inactive; PP5 inh: inactive; PP1 inh: inactive; NadD inh: inactive; Myeloid diff MLP: active; Myeloid diff CP1: active; GFP autofluor: inactive

Results for Cc1ccc(NC(=O)COc2ccc(C(=O)c3ccccc3)cc2)c(O)c1 ?
core dimer inh: inactive; Fh CTSL1 inh: inactive; PP5 inh: inactive; PP1 inh: inactive; NadD inh: inactive

Results for Cc1ccc(C2=NNC(=Nc3ccc(F)cc3)SC2)cc1 ?
NadD inh: inactive; Myeloid diff MLP: inactive

Results for CN(Cc1ccccc1F)C(=O)CCNC(=O)c1ccc(C(C)(C)C)cc1 ?
PP5 inh: inactive; PP1 inh: inactive; NadD inh: inactive; Myeloid diff MLP: inactive

What do the screens show for `N#Cc1ccc(-c2ccc(F)cc2)nc1SCC(=O)Nc1sc2c(c1C#N)CCC2`?
core dimer inh: inactive; Fh CTSL1 inh: inactive; PP5 inh: inactive; PP1 inh: inactive; NadD inh: inactive; Myeloid diff MLP: inactive; Myeloid diff CP1: inactive; GFP autofluor: inactive

How did COc1ccccc1C(=O)N1CCN(C(=O)[C@H]2O[C@@H](n3cnc4c(N)ncnc43)[C@H](O)[C@@H]2O)CC1 do in these assays?
NadD inh: inactive; Myeloid diff MLP: inactive

Compound activity deposited in PubChem by several laboratories.
